ChEMBL document CHEMBL1136623, “Cytotoxic activity of 6-alkynyl- and 6-alkenylpurines” (Bioorg Med Chem Lett, 2003)
Converted amounts (≈) assume the structure as drawn.

Tests used:
K562 [1] = assay: Percent inhibition of [3H]-thymidine incorporation was determined in human chronic myelogenous leukemic K-562 cell line at 10 ug/mL after 48 hr; type: functional
Summary of the method: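 Single-concentration screen. K-562 cells in log growth seeded at 2×10^4 cells/mL in supplemented RPMI 1640 and exposed 48 h to purine at 10 µg/mL, final DMSO 0.05%. Followed by a 2 h [3H]-thymidine pulse (1 µCi/well), harvest onto fiberglass filters, and scintillation count. Reported as percent inhibition of incorporation.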

K562 [2] = assay: Inhibitory concentration required against human chronic myelogenous leukemic K-562 cell line after 48h, using [3H]thymidine incorporation assay; type: functional, cell-based
Summary of the method: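 Logarithmically growing K-562 cells seeded at 2×10^4 cells/mL in RPMI 1640 with supplements. Exposed 48 h to purines at 10 to 0.078 µg/mL, final DMSO 0.05% (vol/vol). Pulsed 2 h with 1 µCi/well [3H]-thymidine, harvested onto fiberglass filters, and cell-associated radioactivity counted. IC50 taken as the concentration inhibiting incorporation by 50%.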

K562 [3] = assay: Inhibitory concentration required against human chronic myelogenous leukemic K-562 cell line after 5h, using [3H]thymidine incorporation assay; type: functional, cell-based
Summary of the method: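 K-562 cells in log-phase growth seeded at 4×10^4 cells/mL in supplemented RPMI 1640. Purines at 10 to 0.078 µg/mL for 5 h, final DMSO 0.05% (vol/vol). Then a 2 h pulse of 1 µCi/well [3H]-thymidine, filter harvest, and counting of cell-bound radioactivity. IC50 is the concentration giving 50% inhibition of incorporation.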

Molecule `C(#Cc1ncnc2c1ncn2C1CCOCC1)c1ccccc1` has an inhibition at 10 µg/mL (K562 [1]) of 100%, an IC50 (K562 [2]) of 0.5 µg/mL (≈ 1.64 µM) and an IC50 (K562 [3]) of 3.2 µg/mL (≈ 10.5 µM).
`C(=C\c1[nH]cnc2ncnc1-2)/c1ccco1` showed an inhibition at 10 µg/mL (K562 [1]) of 24%.
In the case of `Clc1nc(C#Cc2ccccc2)c2ncn(Cc3ccccc3)c2n1`, the inhibition at 10 µg/mL (K562 [1]) was 100%, the IC50 (K562 [2]) was 0.12 µg/mL (≈ 0.348 µM) and the IC50 (K562 [3]) was 0.8 µg/mL (≈ 2.32 µM).
`COC(=O)/C(C)=C/C#Cc1[nH]cnc2ncnc1-2` gave an inhibition at 10 µg/mL (K562 [1]) of 100%, an IC50 (K562 [2]) of 1.6 µg/mL (≈ 6.61 µM) and an IC50 (K562 [3]) of 3.2 µg/mL (≈ 13.2 µM).
Molecule `C(=C\c1ncnc2c1ncn2C1CCOCC1)/c1ccsc1` has an inhibition at 10 µg/mL (K562 [1]) of 58%.
For `C(=C\c1[nH]cnc2ncnc1-2)/c1ccccc1`, the inhibition at 10 µg/mL (K562 [1]) was 28%.
`C=Cc1ncnc2ncn(Cc3ccccc3)c12` was tested, and the inhibition at 10 µg/mL (K562 [1]) was 100%, the IC50 (K562 [2]) was 0.5 µg/mL (≈ 2.12 µM) and the IC50 (K562 [3]) was 1.4 µg/mL (≈ 5.93 µM).
`C(#Cc1ncnc2c1ncn2Cc1ccccc1)c1ccccc1` gave an inhibition at 10 µg/mL (K562 [1]) of 98%, an IC50 (K562 [2]) of 1.3 µg/mL (≈ 4.19 µM) and an IC50 (K562 [3]) of 6 µg/mL (≈ 19.3 µM).
`C(=C\c1[nH]cnc2ncnc1-2)/c1ccsc1` gave an inhibition at 10 µg/mL (K562 [1]) of 32%.
`Nc1nc(/C=C/c2ccccc2)c2[nH]cnc2n1` gave an inhibition at 10 µg/mL (K562 [1]) of 2%.
With `C=Cc1ncnc2c1ncn2Cc1ccccc1` the inhibition at 10 µg/mL (K562 [1]) was 100%, the IC50 (K562 [2]) was 1.1 µg/mL (≈ 4.66 µM) and the IC50 (K562 [3]) was 2.2 µg/mL (≈ 9.31 µM).
With `Nc1nc(/C=C/c2ccccc2)c2ncn(Cc3ccccc3)c2n1` the inhibition at 10 µg/mL (K562 [1]) was 91%, the IC50 (K562 [2]) was 1.2 µg/mL (≈ 3.67 µM) and the IC50 (K562 [3]) was 2 µg/mL (≈ 6.11 µM).
For `C(#Cc1nc(-c2ccccc2)nc2c1ncn2Cc1ccccc1)c1ccccc1`, the inhibition at 10 µg/mL (K562 [1]) was 100%, the IC50 (K562 [2]) was 1.4 µg/mL (≈ 3.62 µM) and the IC50 (K562 [3]) was 2.4 µg/mL (≈ 6.21 µM).
For `CC(C)=CC#Cc1[nH]cnc2ncnc1-2`, the inhibition at 10 µg/mL (K562 [1]) was 30%.
Molecule `C/C(=C\C#Cc1[nH]cnc2ncnc1-2)CO` has an inhibition at 10 µg/mL (K562 [1]) of 17%.
With `COc1ccc(/C=C/c2ncnc3c2ncn3C2CCOCC2)cc1` the inhibition at 10 µg/mL (K562 [1]) was 58%.
`COc1ccc(/C=C/c2[nH]cnc3ncnc2-3)cc1` gave an inhibition at 10 µg/mL (K562 [1]) of 54%.
Molecule `C(#Cc1[nH]cnc2ncnc1-2)c1ccccc1` has an inhibition at 10 µg/mL (K562 [1]) of 100%, an IC50 (K562 [2]) of 0.7 µg/mL (≈ 3.18 µM) and an IC50 (K562 [3]) of 5.9 µg/mL (≈ 26.8 µM).
For `Clc1nc2c(C#Cc3ccccc3)ncnc2n1C1CCOCC1`, the inhibition at 10 µg/mL (K562 [1]) was 85%, the IC50 (K562 [2]) was 6.1 µg/mL (≈ 18 µM) and the IC50 (K562 [3]) was 7 µg/mL (≈ 20.7 µM).
With `C(=C\c1ncnc2c1ncn2C1CCOCC1)/c1cccs1` the inhibition at 10 µg/mL (K562 [1]) was 65%.
In the case of `Clc1nc(/C=C/c2ccccc2)c2ncn(Cc3ccccc3)c2n1`, the inhibition at 10 µg/mL (K562 [1]) was 99%, the IC50 (K562 [2]) was 2 µg/mL (≈ 5.77 µM) and the IC50 (K562 [3]) was 6 µg/mL (≈ 17.3 µM).
For `COC(=O)/C(C)=C/C=C/c1[nH]cnc2ncnc1-2`, the inhibition at 10 µg/mL (K562 [1]) was 20%.
With `OC[C@H]1OC(n2cnc3c(/C=C/c4ccccc4)ncnc32)[C@H](O)[C@@H]1O` (stereo partly drawn) the inhibition at 10 µg/mL (K562 [1]) was 79%, the IC50 (K562 [2]) was 2 µg/mL (≈ 5.64 µM) and the IC50 (K562 [3]) was 10 µg/mL (≈ 28.2 µM).
For `C(=C\c1ncnc2c1ncn2C1CCOCC1)/c1ccccc1`, the inhibition at 10 µg/mL (K562 [1]) was 66%.
`C/C(=C\C=C\c1ncnc2c1ncn2C1CCOCC1)CO` was tested, and the inhibition at 10 µg/mL (K562 [1]) was 27%.
`Nc1nc(F)nc2c1ncn2[C@@H]1O[C@H](CO)[C@@H](O)[C@@H]1O` [FLUDARABINE] was tested, and the inhibition at 10 µg/mL (K562 [1]) was 98%, the IC50 (K562 [2]) was 0.6 µg/mL (≈ 2.1 µM) and the IC50 (K562 [3]) was 0.6 µg/mL (≈ 2.1 µM).
Molecule `C(=C\c1[nH]cnc2ncnc1-2)/c1cccs1` has an inhibition at 10 µg/mL (K562 [1]) of 50%.
`C/C(=C\C=C\c1[nH]cnc2ncnc1-2)CO` was tested, and the inhibition at 10 µg/mL (K562 [1]) was 6%.
For `C(=C\c1ncnc2c1ncn2Cc1ccccc1)/c1ccccc1`, the inhibition at 10 µg/mL (K562 [1]) was 93%.
In the case of `C(=C\c1ncnc2c1ncn2C1CCOCC1)/c1ccco1`, the inhibition at 10 µg/mL (K562 [1]) was 35%.
In the case of `C(=C\c1nc(-c2ccccc2)nc2c1ncn2Cc1ccccc1)/c1ccccc1`, the inhibition at 10 µg/mL (K562 [1]) was 34%.
`OC[C@H]1OC(n2cnc3c(C#Cc4ccccc4)ncnc32)[C@H](O)[C@@H]1O` (stereo partly drawn) showed an inhibition at 10 µg/mL (K562 [1]) of 100%, an IC50 (K562 [2]) of 0.1 µg/mL (≈ 0.284 µM) and an IC50 (K562 [3]) of 0.2 µg/mL (≈ 0.568 µM).
In the case of `Sc1ncnc2nc[nH]c12` [MERCAPTOPURINE ANHYDROUS], the inhibition at 10 µg/mL (K562 [1]) was 80%, the IC50 (K562 [2]) was 0.6 µg/mL (≈ 3.94 µM) and the IC50 (K562 [3]) was over 10 µg/mL.
